According to ChEMBL document CHEMBL3297735, “Optimization of troglitazone derivatives as potent anti-proliferative agents: towards more active and less toxic compounds” (Eur J Med Chem, 2014):

Experiments:
HCT-116 = assay: Cytotoxicity against human HCT116 cells assessed as cell viability at 10 uM after 72 hrs by MTS assay in presence of 10% fetal calf serum relative to control; assay type: functional; conditions: HCT-116, 72 h, read-out: Activity
MCF7 [1] = assay: Cytotoxicity against human MCF7 cells assessed as cell viability at 10 uM after 72 hrs by MTS assay in presence of 10% fetal calf serum relative to control; assay type: functional; conditions: MCF7, 72 h, read-out: Activity
Procedure, shortened: (§1)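 Cells were grown in RPMI with L-glutamine, 10% FCS, penicillin/streptomycin and fungizone at 37 °C under 5% CO2. Wells were seeded with 1900 cells for MCF-7 or 1300 cells for MDA-MB-231. After 24 h, compound was added from a 10 mM DMSO stock (final DMSO 1%) for 72 h, with DMSO-only controls. Viable cells were read by MTS at 490 nm and expressed as % of untreated. Mean ± SEM, N = 3.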

MDA-MB-231 [2] = assay: Cytotoxicity against human MDA-MB-231 cells assessed as cell viability at 10 uM after 72 hrs by MTS assay in presence of 10% fetal calf serum relative to control; assay type: functional; conditions: MDA-MB-231, 72 h, read-out: Activity; procedure, shortened: as §1
[3] = Cytotoxicity against human MDA435 cells assessed as cell viability at 10 uM after 72 hrs by MTS assay in presence of 10% fetal calf serum relative to control; assay type: functional; conditions: MDA-MB-435, 72 h, read-out: Activity
[4] = Cytotoxicity against human MiaPaCa cells assessed as cell viability at 10 uM after 72 hrs by MTS assay in presence of 10% fetal calf serum relative to control; assay type: functional; conditions: MIA PaCa-2, 72 h, read-out: Activity
HepG2 = assay: Cytotoxicity against human HepG2 cells assessed as cell viability at 10 uM after 72 hrs by MTS assay in presence of 10% fetal calf serum relative to control; assay type: functional; conditions: HepG2, 72 h, read-out: Activity
PC-3 = assay: Cytotoxicity against human PC3 cells assessed as cell viability at 10 uM after 72 hrs by MTS assay in presence of 10% fetal calf serum relative to control; assay type: functional; conditions: PC-3, 72 h, read-out: Activity
LNCaP = assay: Cytotoxicity against human LNCAP cells assessed as cell viability at 10 uM after 72 hrs by MTS assay in presence of 10% fetal calf serum relative to control; assay type: functional; conditions: read-out: Activity
[5] = Cytotoxicity against human hepatocytes assessed as cell viability at 100 uM after 90 mins by MTT assay relative to control; assay type: cell-based, Hepatocyte; conditions: read-out: Activity
Procedure, shortened: (§2)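 Cryopreserved human hepatocytes were plated at 0.1 × 10⁶ cells/well and exposed to compound for 90 min. MTT was then added for 30 min at 37 °C, plates were centrifuged, and formazan was dissolved in DMSO. Absorbance was read at 595 nm. Surviving cells are expressed as % of non-treated cells ± SEM.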

[6] = Cytotoxicity against human hepatocytes assessed as cell viability at 200 uM after 90 mins by MTT assay relative to control; assay type: cell-based, Hepatocyte; conditions: read-out: Activity; procedure, shortened: as §2
Mus musculus [7] = assay: Toxicity in BALBc/AnNHsd mouse assessed as mortality at 64.6 mg/kg, iv; assay type: organism-based; set-up: dose 64.6 mg/kg, route intravenous; conditions: in vivo
Mus musculus [8] = assay: Toxicity in BALBc/AnNHsd mouse assessed as behavioral changes at 34 mg/kg, iv; assay type: organism-based; set-up: dose 34 mg/kg, route intravenous; conditions: in vivo
Procedure, shortened: (§3)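 Acute toxicity was assessed in female BALBc/AnNHsd mice after intravenous injection of compound in a solvent mixture, to estimate the maximum tolerated dose.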

Mus musculus [9] = assay: Toxicity in BALBc/AnNHsd mouse assessed as change in body weight at 34 mg/kg, iv measured between day 1 and day 15 (reference value: 18 +/- 1 g); assay type: organism-based; set-up: dose 34 mg/kg, route intravenous; conditions: in vivo; procedure, shortened: as §3
Mus musculus [10] = assay: Toxicity in BALBc/AnNHsd mouse assessed as change in organ morphology at 34 mg/kg, iv; assay type: organism-based; set-up: dose 34 mg/kg, route intravenous; conditions: in vivo; procedure, shortened: as §3
MCF7 [11] = assay: Cytotoxicity against human MCF7 cells after 24 hrs by CellTiterGlo assay in presence of 1% fetal calf serum; assay type: functional, cell-based; conditions: MCF7, 24 h
Procedure, shortened: (§4)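 MCF-7 was maintained in phenol red DMEM and MDA-MB-231 in L-15. Cells were seeded in 6-well plates at 8.10⁴ cells/well in medium with 10% FCS and 2 mM L-glutamine. Medium was then switched to 1% FCS with 2 mM L-glutamine for treatment, with 0.1% DMSO controls. Cells were washed, trypsinized and counted with CellTiter-Glo luminescence. Each treatment was run in triplicate, and IC50 was taken as the concentration halving viable cells.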

MDA-MB-231 [12] = assay: Cytotoxicity against human MDA-MB-231 cells after 24 hrs by CellTiterGlo assay in presence of 1% fetal calf serum; assay type: functional, cell-based; conditions: MDA-MB-231, 24 h; procedure, shortened: as §4
[13] = Acute toxicity in iv dosed BALBc/AnNHsd mouse; assay type: organism-based; conditions: in vivo
Procedure, shortened: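 Acute toxicity run in female BALBc/AnNHsd mice given the compounds by intravenous injection. The read-out was the maximum tolerated dose (MTD). Compounds were dissolved in a mixture of solvents, and the top dose was capped by solubility in that mixture.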

Mus musculus [14] = assay: Toxicity in BALBc/AnNHsd mouse assessed as mortality at 65.5 mg/kg, iv; assay type: organism-based; set-up: dose 65.5 mg/kg, route intravenous; conditions: in vivo
Mus musculus [15] = assay: Toxicity in BALBc/AnNHsd mouse assessed as behavioral changes at 65.5 mg/kg, iv; assay type: organism-based; set-up: dose 65.5 mg/kg, route intravenous; conditions: in vivo
Mus musculus [16] = assay: Toxicity in BALBc/AnNHsd mouse assessed as change in body weight at 65.5 mg/kg, iv measured on day 1 (reference value: 17.67 +/- 0.33 g); assay type: organism-based; set-up: dose 65.5 mg/kg, route intravenous; conditions: in vivo; procedure, shortened: as §3
Mus musculus [17] = assay: Toxicity in BALBc/AnNHsd mouse assessed as change in body weight at 65.5 mg/kg, iv measured on day 2 (reference value: 19 +/- 1 g); assay type: organism-based; set-up: dose 65.5 mg/kg, route intravenous; conditions: in vivo; procedure, shortened: as §3
Mus musculus [18] = assay: Toxicity in BALBc/AnNHsd mouse assessed as change in body weight at 65.5 mg/kg, iv measured on day 15 (reference value: 18.33 +/- 0.33 g); assay type: organism-based; set-up: dose 65.5 mg/kg, route intravenous; conditions: in vivo; procedure, shortened: as §3
Mus musculus [19] = assay: Toxicity in BALBc/AnNHsd mouse assessed as change in organ morphology at 65.5 mg/kg, iv; assay type: organism-based; set-up: dose 65.5 mg/kg, route intravenous; conditions: in vivo
[20] = Toxicity in BALBc/AnNHsd mouse assessed as mortality at 34 mg/kg, iv relative to control; assay type: organism-based; set-up: dose 34 mg/kg, route intravenous; conditions: in vivo

SMILES	viability at 10 µM (HCT-116) [%]	viability at 10 µM (MCF7 [1]) [%]	viability at 10 µM (MDA-MB-231 [2]) [%]	viability at 10 µM [3] [%]	viability at 10 µM [4] [%]	viability at 10 µM (HepG2) [%]	viability at 10 µM (PC-3) [%]	viability at 10 µM (LNCaP) [%]	viability at 1.5 h, 100 µM [5] [%]	viability at 1.5 h, 200 µM [6] [%]	MTD [13] [mg/kg]	other results
Cc1c(C)c2c(c(C)c1CCCCCCNC(=O)OC(C)(C)C)CCC(C)(COc1ccc(/C=C3\SC(=O)NC3=O)cc1)O2 (racemic)	45.2	75.5	49.3	60.9	69.7	22.7	73.7	32.2	85.1	80.3		
CC1(CN2C(=O)S/C(=C\c3cc(Br)c(O)c(Br)c3)C2=O)CCCCC1	13	23.8	46.9	30.6	34.7	25.8	52.9	18.8	42.1	30.3		
Cc1c(C)c2c(c(C)c1O)CCC(C)(CN1C(=O)S/C(=C\c3ccc(O)cc3)C1=O)O2 (racemic)	5.3	5.2	4.8	13.4	0	20.8	36.3	48.9	110	103		
Cc1c(C)c2c(c(C)c1CCCCCCN)CCC(C)(COc1ccc(/C=C3\SC(=O)NC3=O)cc1)O2.O=C(O)C(F)(F)F (racemic)	6.9	2.7	7.6	35.2	5.9	12.9	60.1	46.8	83.2	79.9	34	Activity (Mus musculus [7]): Toxic; Activity (Mus musculus [8]): Non-toxic; Activity (Mus musculus [9]): 21.5 g; Activity (Mus musculus [10]): Non-toxic; IC50 (MCF7 [11]): 3.6 µM; IC50 (MDA-MB-231 [12]): 1.5 µM
Cc1c(C)c2c(c(C)c1O)CCC(C)(COc1ccc(CC3SC(=O)NC3=O)cc1)O2 (stereo not drawn) [TROGLITAZONE]	90.7	96.7	88.1	87.8	98.3	85.8	86.2	82.8	52.2	22.5		
Cc1c(C)c2c(c(C)c1CCCCCCN)CCC(C)(COc1ccc(/C=C3\SC(=O)N(C)C3=O)cc1)O2.O=C(O)C(F)(F)F (racemic)	0	0	0	0	0	0	7.7	11.6	82.6	82.7	65.5	Activity (Mus musculus [14]): Non-toxic; Activity (Mus musculus [15]): Non-toxic; Activity (Mus musculus [16]): 17.67 g; Activity (Mus musculus [17]): 19 g; Activity (Mus musculus [18]): 18.5 g; Activity (Mus musculus [19]): Non-toxic; IC50 (MCF7 [11]): 6.1 µM; IC50 (MDA-MB-231 [12]): 6.7 µM
Cc1c(C)c2c(c(C)c1O)CCC(C)(COc1ccc(/C=C3\SC(=O)NC3=O)cc1)O2 (stereo not drawn)	88	84	69.3	73.1	95	82.3	83.1	85.4	62.8	43.1	34	mortality [20]: > 50%
